Series [1] in a line: Cytotoxicity against human HEL cells. Type of series: cell-based. The conditions noted are these: for MCC: read-out: MIC.
Series [2] in a line: Inhibition of Varicella Zoster virus thymidine kinase-mediated [3H]thymidine phosphorylation. The arrangement: species or system Human alphaherpesvirus 3.
The test system of series [3] is Human alphaherpesvirus 3. Nature of the series: Antiviral activity against Varicella Zoster virus Oka infected in HEL cells assessed as reduction in viral plaque formation after 5 days. The conditions noted are these: Human alphaherpesvirus 3, Oka, 120 h. The format is functional, organism-based. Put shortly:
(§1)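 Confluent HEL cell monolayers infected with 20 PFU VZV per well; after 1–2 h adsorption, residual virus removed and cells incubated in MEM with 2% inactivated FCS, 1% L-glutamine, 0.3% sodium bicarbonate plus graded compound concentrations.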

Series [4] deals with Human alphaherpesvirus 3. Nature of the series: Antiviral activity against Varicella Zoster virus YS infected in HEL cells assessed as reduction in viral plaque formation after 5 days. Type of series: functional, organism-based. The conditions noted are these: Human alphaherpesvirus 3, YS, 120 h. Put shortly: as §1

Where only a bound is given, the exact number is not on record here.

In the case of `CCCCc1ccc(-c2cc3cn([C@H]4C[C@H](O)[C@@H](CO)O4)c(=O)nc3o2)cc1`, the MCC in series [1] was no less than 50 µM.
Same read-out and setting: with `CCCc1ccc(-c2cc3cn([C@H]4C[C@H](O)[C@@H](CO)O4)c(=O)nc3o2)cc1` the figure was no less than 50 µM.
In series [2], `CCC/C=C/c1ccccc1-c1cc2cn([C@H]3C[C@H](O)[C@@H](CO)O3)c(=O)nc2o1` displayed an IC50 of 119 µM. Also, in series [1], the CC50 was 41 µM and the MCC was found to be 80 µM. The EC50 with Human alphaherpesvirus 3 [3] is 8.4 µM.
Compound `CCC/C=C/c1ccc(-c2cc3cn([C@H]4C[C@H](O)[C@@H](CO)O4)c(=O)nc3o2)cc1` showed an IC50 in series [2] of 2.3 µM. Moreover, the CC50 in series [1] is greater than 200 µM. The MCC in series [1] is greater than 5 µM. The EC50 is 0.0008 µM with Human alphaherpesvirus 3 [4] and 0.0003 µM with Human alphaherpesvirus 3 [3].
The corresponding values for `CC/C=C/c1ccc(-c2cc3cn([C@H]4C[C@H](O)[C@@H](CO)O4)c(=O)nc3o2)cc1` are 2.4 µM, greater than 200 µM, no less than 5 µM, 0.007 µM and 0.0006 µM.
In turn, `C/C=C/c1ccc(-c2cc3cn([C@H]4C[C@H](O)[C@@H](CO)O4)c(=O)nc3o2)cc1` had an IC50 in series [2] of 1.9 µM. In addition, in series [1], the CC50 was greater than 200 µM and the MCC was no less than 50 µM. Besides, the EC50 in the series on Human alphaherpesvirus 3 [4] was 0.004 µM. Moreover, in the series on Human alphaherpesvirus 3 [3], the EC50 amounted to 0.004 µM.
Regarding `CC/C=C/c1ccccc1-c1cc2cn([C@H]3C[C@H](O)[C@@H](CO)O3)c(=O)nc2o1`, the IC50 in series [2] came to 3.8 µM. Further, in series [1], the CC50 stood at 102 µM and the MCC was 400 µM. Also, the EC50 in the series on Human alphaherpesvirus 3 [3] is 33 µM.
Consider `C/C=C/c1cccc(-c2cc3cn([C@H]4C[C@H](O)[C@@H](CO)O4)c(=O)nc3o2)c1`, for which 2.6 µM corresponded to half-maximal inhibition in series [2] (IC50). Besides, in series [1], the CC50 is greater than 200 µM and the MCC is greater than 200 µM. Further, the EC50 in the series on Human alphaherpesvirus 3 [4] was 58 µM. In the series on Human alphaherpesvirus 3 [3], the EC50 came to 13 µM.
With `CCC/C=C/c1cccc(-c2cc3cn([C@H]4C[C@H](O)[C@@H](CO)O4)c(=O)nc3o2)c1`, the IC50 in series [2] was determined as 397 µM. Besides, in series [1], the 50% cytotoxic concentration (CC50) was greater than 200 µM and the MCC is no less than 200 µM. For the same compound, the EC50 with Human alphaherpesvirus 3 [4] stood at 1.3 µM. The EC50 with Human alphaherpesvirus 3 [3] amounted to 1.1 µM.
The like results for `CC/C=C/c1cccc(-c2cc3cn([C@H]4C[C@H](O)[C@@H](CO)O4)c(=O)nc3o2)c1` were, in that order, 23 µM, 68 µM, no less than 20 µM, 2.3 µM and 1.9 µM.
Turning to `C/C=C/c1ccccc1-c1cc2cn([C@H]3C[C@H](O)[C@@H](CO)O3)c(=O)nc2o1`, in series [2], the IC50 turned out to be 0.31 µM. In series [1], the CC50 is 103 µM and the MCC was 400 µM. The EC50 with Human alphaherpesvirus 3 [3] is 12 µM.
For the compound `CCCCCc1ccc(-c2cc3cn([C@H]4C[C@H](O)[C@@H](CO)O4)c(=O)nc3o2)cc1` [CF1743], the MCC in series [1] is no less than 50 µM.

As usually defined, the IC50 is the concentration that inhibits the measured activity by half. Read a low IC50 as greater potency in that assay. The term CC50 denotes the concentration giving 50% cytotoxicity. Low values mean greater toxicity to the cells, high ones lower toxicity to the cells. What is called EC50 is the concentration giving half of the maximal effect.

(Values after ChEMBL document CHEMBL1153445, “Alkenyl substituted bicyclic nucleoside analogues retain nanomolar potency against Varicella Zoster Virus” (Bioorg Med Chem, 2009).)
